The source made the active and inactive calls. The calls are words filed in the database; no cut-off is given here. Bounds are passed on as bounds.

A short description of data set [1]: Apparent permeability from basolateral to apical side in human Caco2 cells at 10 uM incubated for 120 mins. To be noted: Caco-2. Type of data set: ADME, cell-based. In outline: (§1)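 Polarized Caco-2 cell monolayer, permeability measured in both directions (apical to basolateral and basolateral to apical), reported as Papp in 10–6 cm s–1. Efflux ratio taken as the ratio of the directional permeabilities. Compound recovery also determined.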
(Caco-2 monolayers are a common model of the intestinal barrier.)

The nature of data set [2]: Efflux ratio of apparent permeability across basolateral to apical membrane over apical to basolateral membrane in human Caco2 cells at 10 uM incubated for 120 mins. Type of data set: ADME, cell-based. As to conditions: Caco-2. The method in brief:
as §1

A short description of data set [3]: Apparent permeability in pH 7.4 ammonium acetate buffer incubated for 5 hrs by PAMPA. The class given is ADME. The method in brief:
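Passive permeability by PAMPA, reported as Papp in 10–6 cm s–1. Values under the limit of quantification were flagged as BLQ. Compound recovery in the assay was also determined.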

Data set [4] in a line: Apparent permeability from apical to basolateral side in human Caco2 cells at 10 uM incubated for 120 mins. The class given is ADME, cell-based. To be noted: Caco-2. The method in brief: as §1
Another data set addresses Albumin (Homo sapiens, UniProt P02768). The data set is described as follows: Binding affinity to HSA assessed as free fraction by HPLC analysis. The class given is ADME. As to conditions: isolated protein.
A short description of data set [5]: Chromatographic hydrophobicity index, log D of the compound at pH 7.4 by HPLC analysis. The class given is physicochemical. As to conditions: buffer.
Data set [6] has as its target T1, von Hippel-Lindau disease tumor suppressor/Androgen receptor (Homo sapiens, UniProt P10275+P40337). The data set is described as follows: Protac activity at VHL/androgen receptor in human LNCaP cells assessed as induction of androgen receptor protein degradation at 1 uM incubated for 6 hrs by Western blot analysis relative to control. Type of data set: cell-based. For orientation: In western blotting, separated proteins are transferred to a membrane and probed.
Target sequence in this assay (P10275 whole entry, looked up): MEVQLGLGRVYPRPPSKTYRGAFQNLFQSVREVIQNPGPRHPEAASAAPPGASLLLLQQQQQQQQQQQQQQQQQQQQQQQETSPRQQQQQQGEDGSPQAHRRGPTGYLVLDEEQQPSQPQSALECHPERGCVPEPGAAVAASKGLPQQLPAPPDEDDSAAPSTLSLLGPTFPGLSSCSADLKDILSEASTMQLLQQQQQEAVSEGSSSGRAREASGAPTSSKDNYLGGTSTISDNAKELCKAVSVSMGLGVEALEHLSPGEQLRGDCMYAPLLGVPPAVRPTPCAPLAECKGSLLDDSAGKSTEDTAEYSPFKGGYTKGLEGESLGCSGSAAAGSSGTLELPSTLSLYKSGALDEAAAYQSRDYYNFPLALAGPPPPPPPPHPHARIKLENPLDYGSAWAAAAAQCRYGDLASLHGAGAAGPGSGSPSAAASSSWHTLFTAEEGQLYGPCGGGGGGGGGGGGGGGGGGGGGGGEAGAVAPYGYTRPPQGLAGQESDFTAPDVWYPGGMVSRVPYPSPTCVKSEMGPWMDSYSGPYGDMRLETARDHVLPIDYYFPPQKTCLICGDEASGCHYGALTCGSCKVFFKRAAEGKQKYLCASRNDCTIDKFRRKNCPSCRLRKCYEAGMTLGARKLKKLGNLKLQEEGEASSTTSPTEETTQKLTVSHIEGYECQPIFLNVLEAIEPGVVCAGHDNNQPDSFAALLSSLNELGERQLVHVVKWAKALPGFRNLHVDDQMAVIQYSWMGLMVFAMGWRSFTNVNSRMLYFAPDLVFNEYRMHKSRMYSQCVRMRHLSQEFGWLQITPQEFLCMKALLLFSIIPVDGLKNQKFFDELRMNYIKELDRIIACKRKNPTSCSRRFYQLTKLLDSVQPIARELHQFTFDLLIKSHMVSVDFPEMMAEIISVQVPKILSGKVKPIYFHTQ
Target sequence in this assay (P40337 whole entry, looked up): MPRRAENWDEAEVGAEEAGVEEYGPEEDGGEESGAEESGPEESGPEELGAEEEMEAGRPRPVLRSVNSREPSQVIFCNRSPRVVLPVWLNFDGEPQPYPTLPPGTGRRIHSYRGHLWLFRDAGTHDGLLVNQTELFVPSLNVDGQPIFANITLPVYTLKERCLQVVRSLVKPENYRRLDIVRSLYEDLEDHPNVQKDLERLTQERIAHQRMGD

Data set [7] has as its target T1, von Hippel-Lindau disease tumor suppressor/Androgen receptor. The data set is described as follows: Protac activity at VHL/androgen receptor in human LNCaP cells assessed as induction of androgen receptor protein degradation incubated for 6 hrs by Western blot analysis relative to control. The class given is cell-based. The method in brief:
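LNCaP cells (androgen-dependent human prostate adenocarcinoma) were exposed to a concentration series of PROTAC. AR protein levels were normalized and plotted against PROTAC concentration. DCMAX is the percentage of AR cleared, and DC50 is the concentration clearing half of DCMAX. Data come from at least 5 independent experiments run in triplicate, with ANOVA (Dunnett's) for significance.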
Target sequence in this assay (P10275 whole entry, looked up): as the sequence (P10275 whole entry, looked up) above
Target sequence in this assay (P40337 whole entry, looked up): as the sequence (P40337 whole entry, looked up) above

The target is the same in data set [8]. The data set is described as follows: Protac activity at VHL/androgen receptor in human LNCaP cells assessed as induction of androgen receptor protein degradation incubated for 6 hrs by Western blot analysis. Type of data set: cell-based. The method in brief: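 Androgen-dependent LNCaP prostate adenocarcinoma cells treated across a concentration range, then AR protein levels normalized and plotted against concentration. DCMAX is the percentage of AR cleared; DC50 is the concentration giving half of DCMAX. At least 5 independent experiments, each in triplicate. Significance by ANOVA with Dunnett's test.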

Albumin, sequence (P02768 whole entry): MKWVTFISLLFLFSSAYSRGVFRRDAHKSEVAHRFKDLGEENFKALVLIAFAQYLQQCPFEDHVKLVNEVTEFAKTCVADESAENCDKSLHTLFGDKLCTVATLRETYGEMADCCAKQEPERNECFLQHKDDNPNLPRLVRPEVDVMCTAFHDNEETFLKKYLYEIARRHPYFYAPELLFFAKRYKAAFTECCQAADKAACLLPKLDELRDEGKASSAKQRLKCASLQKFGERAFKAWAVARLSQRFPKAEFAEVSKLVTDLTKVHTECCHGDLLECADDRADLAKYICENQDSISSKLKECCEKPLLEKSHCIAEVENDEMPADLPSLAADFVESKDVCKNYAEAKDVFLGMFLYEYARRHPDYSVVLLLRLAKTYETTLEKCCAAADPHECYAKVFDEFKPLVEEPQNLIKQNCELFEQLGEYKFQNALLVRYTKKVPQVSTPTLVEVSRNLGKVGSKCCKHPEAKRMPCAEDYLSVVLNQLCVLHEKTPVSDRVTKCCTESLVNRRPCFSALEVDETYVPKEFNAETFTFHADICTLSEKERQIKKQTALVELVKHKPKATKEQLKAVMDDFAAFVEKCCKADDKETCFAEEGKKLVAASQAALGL

By Papp B→A is commonly meant how fast a substance crosses the layer from the basolateral side. By efflux ratio is commonly meant a quotient of directional permeabilities that is used to spot active efflux. A word on the Papp: it is the rate of passage across a membrane or cell layer, normalised by area and donor concentration. Broadly, the Papp A→B is the apparent permeability from the apical to the basolateral side of a cell layer. `Cc1ncsc1-c1ccc(CNC(=O)[C@@H]2C[C@@H](O)CN2C(=O)[C@@H](NC(=O)COCCCOCCCCCOc2ccc(N3C(=S)N(c4ccc(C#N)c(C(F)(F)F)c4)C(=O)C3(C)C)cc2)C(C)(C)C)cc1`: the Papp B→A at 2 h, 10 µM in data set [1] was 0.24 ×10⁻⁶ cm/s. In addition, in [2], the efflux ratio at 2 h, 10 µM worked out at 0.7. In [3], the Papp at 5 h is below 1 ×10⁻⁶ cm/s. The Papp A→B at 2 h, 10 µM in data set [4] came to 0.35 ×10⁻⁶ cm/s. On Albumin, the Activity is reported as 9%. The CHI in data set [5] is listed as 6.3.

In the case of `N#Cc1ccc(N2CCC[C@@H]2C(O)CO)cc1C(F)(F)F` (stereo partly drawn), the Papp at 5 h in data set [3] is 13.3 ×10⁻⁶ cm/s. At Albumin, the Activity was above 5%.

In the case of `Cc1ncsc1-c1ccc(CNC(=O)[C@@H]2C[C@@H](O)CN2C(=O)[C@@H](NC(=O)COCCCOCC(F)(F)C(F)(F)COc2ccc(N3C(=S)N(c4ccc(C#N)c(C(F)(F)F)c4)C(=O)C3(C)C)cc2)C(C)(C)C)cc1`, the Papp B→A at 2 h, 10 µM in data set [1] was 0.33 ×10⁻⁶ cm/s. Besides, the efflux ratio at 2 h, 10 µM in [2] was above 3. In data set [3], the Papp at 5 h is below 1 ×10⁻⁶ cm/s. The Papp A→B at 2 h, 10 µM in data set [4] turned out to be 0.33 ×10⁻⁶ cm/s. Moreover, the Activity on Albumin is recorded as 7%. The compound also yielded a CHI in data set [5] of 6.1.

With `Cc1ncsc1-c1ccc(CNC(=O)[C@@H]2C[C@@H](O)CN2C(=O)[C@@H](NC(=O)COCC(F)(F)COc2ccc(-c3ccc(N4C(=S)N(c5ccc(C#N)c(C(F)(F)F)c5)C(=O)C4(C)C)cc3)cc2)C(C)(C)C)cc1`, in data set [3], the Papp at 5 h is below 1 ×10⁻⁶ cm/s. For the same compound, the Activity at Albumin amounted to 6%. In [5], the CHI is 6.1.

Take `O=C1CC[C@H](N2Cc3c(O)cccc3C2=O)C(=O)N1`: the Activity on Albumin is on record as above 5%. Further, the CHI in data set [5] came to 0.2.

Regarding `Cc1ncsc1-c1ccc(CNC(=O)[C@@H]2C[C@@H](O)CN2C(=O)[C@@H](NC(=O)COCCCOCCCCOc2ccc(N3C(=S)N(c4ccc(C#N)c(C(F)(F)F)c4)C(=O)C3(C)C)cc2)C(C)(C)C)cc1`, the Papp B→A at 2 h, 10 µM in data set [1] worked out at 1.4 ×10⁻⁶ cm/s. The efflux ratio at 2 h, 10 µM in data set [2] is above 0.5. Moreover, in [3], the Papp at 5 h was below 1 ×10⁻⁶ cm/s. In data set [4], the Papp A→B at 2 h, 10 µM is below 27 ×10⁻⁶ cm/s. Besides, the Activity on Albumin is on record as 10%. Besides, the CHI in data set [5] is given as 6.

Turning to `Cc1ncsc1-c1ccc(CNC(=O)[C@@H]2C[C@@H](O)CN2C(=O)[C@@H](NC(=O)CCOCCOCCOc2ccc(C(=O)N[C@H]3C(C)(C)[C@H](Oc4ccc(C#N)c(C(F)(F)F)c4)C3(C)C)cc2)C(C)(C)C)cc1`, the Papp at 5 h in data set [3] is below 1 ×10⁻⁶ cm/s. Besides, the Activity on Albumin amounted to 8%. Besides, in [5], the CHI stood at 5.8.

As for `Cc1ncsc1-c1ccc(CNC(=O)[C@@H]2C[C@@H](O)CN2C(=O)[C@@H](NC(=O)CCOCCOCCOCCOc2ccc(N3C(=S)N(c4ccc(C#N)c(C(F)(F)F)c4)C(=O)C3(C)C)cc2)C(C)(C)C)cc1`, the Papp B→A at 2 h, 10 µM in [1] came out at 2.6 ×10⁻⁶ cm/s. In addition, the efflux ratio at 2 h, 10 µM in data set [2] is above 12. Moreover, the Papp at 5 h in data set [3] is below 1 ×10⁻⁶ cm/s. Moreover, the Papp A→B at 2 h, 10 µM in data set [4] was below 0.69 ×10⁻⁶ cm/s. Moreover, the Activity on Albumin is 11%. In data set [5], the CHI was determined as 5.1.

For `CC1(C)C(=O)N(c2ccc(C#N)c(C(F)(F)F)c2)C(=S)N1c1ccc(OCCOCCOCCOCCOC23CC4CC(CC(C4)C2)C3)cc1`, the Papp B→A at 2 h, 10 µM in data set [1] worked out at 0.22 ×10⁻⁶ cm/s. For the same compound, the efflux ratio at 2 h, 10 µM in data set [2] was 1.5. In addition, the Papp at 5 h in [3] was below 1 ×10⁻⁶ cm/s. Besides, the Papp A→B at 2 h, 10 µM in data set [4] was found to be 0.15 ×10⁻⁶ cm/s.

Take `CC(O)(COc1ccc(OCCOCCOCCOCCOc2cccc3c2C(=O)N(C2CCC(=O)NC2=O)C3=O)cc1)C(=O)Nc1ccc(C#N)c(C(F)(F)F)c1` (stereo not drawn): the Papp at 5 h in [3] is 0.3 ×10⁻⁶ cm/s.

Regarding `CC1(C)C(=O)N(c2ccc(C#N)c(C(F)(F)F)c2)C(=S)N1c1ccc(O)cc1`, in data set [3], the Papp at 5 h is 4.6 ×10⁻⁶ cm/s. The Activity at Albumin is above 5%. In data set [5], the CHI is given as 5.

Consider `Cc1ncsc1-c1ccc(CNC(=O)[C@@H]2C[C@@H](O)CN2C(=O)[C@@H](NC(=O)COCCCCCOc2ccc(C(=O)N[C@H]3C(C)(C)[C@H](Oc4ccc(C#N)c(C(F)(F)F)c4)C3(C)C)cc2)C(C)(C)C)cc1`, for which, in [3], the Papp at 5 h is below 1 ×10⁻⁶ cm/s. Also, the Activity on Albumin was determined as 7%. This compound also returned a CHI in data set [5] of 6.7.

Consider `OC12CC3CC(CC(C3)C1)C2`, for which the Activity on Albumin was above 5%; in data set [6], 18%. This compound displayed a CHI in data set [5] of 7.9.

On to `Cc1ncsc1-c1ccc(CNC(=O)[C@@H]2C[C@@H](O)CN2C(=O)[C@@H](NC(=O)COCCCOc2ccc(-c3ccc(N4C(=S)N(c5ccc(C#N)c(C(F)(F)F)c5)C(=O)C4(C)C)cc3)cc2)C(C)(C)C)cc1`, for which the Papp at 5 h in data set [3] was below 1 ×10⁻⁶ cm/s. Also, the Activity on Albumin is reported as 7%. In data set [5], this compound came in with a CHI of 6.2.

`Cc1ncsc1-c1ccc(CNC(=O)[C@@H]2C[C@@H](O)CN2C(=O)[C@@H](NC(=O)COCC(F)(F)C(F)(F)C(F)(F)COCCCOc2ccc(N3C(=S)N(c4ccc(C#N)c(C(F)(F)F)c4)C(=O)C3(C)C)cc2)C(C)(C)C)cc1`: the Papp B→A at 2 h, 10 µM in data set [1] is below 0.79 ×10⁻⁶ cm/s. The efflux ratio at 2 h, 10 µM in data set [2] is below 3. The Papp at 5 h in data set [3] is below 1 ×10⁻⁶ cm/s. Moreover, the Papp A→B at 2 h, 10 µM in data set [4] was 0.26 ×10⁻⁶ cm/s. For the same compound, the Activity on Albumin amounted to 7%. In data set [5], the CHI was 6.3.

For the compound `N#Cc1ccc(N2CCC[C@@H]2C(O)COCCOCCOCCOCCOC23CC4CC(CC(C4)C2)C3)cc1C(F)(F)F` (stereo partly drawn), the Papp at 5 h in [3] worked out at 2.3 ×10⁻⁶ cm/s.

Consider `CC(O)(COc1ccc(O)cc1)C(=O)Nc1ccc(C#N)c(C(F)(F)F)c1` (stereo not drawn), for which the Papp at 5 h in data set [3] turned out to be 1.4 ×10⁻⁶ cm/s. The Activity at Albumin was above 5%; in data set [6] it was 23%. The compound further gave a CHI in data set [5] of 4.

In the case of `O=C1CCC(N2C(=O)c3cccc(O)c3C2=O)C(=O)N1` (stereo not drawn), the Papp at 5 h in data set [3] is 2 ×10⁻⁶ cm/s. In addition, the Activity at Albumin is above 5%; in data set [6], 23%. The same compound displayed a CHI in data set [5] of 0.4.

In general, DC50 refers to the concentration at which degradation of the target reaches its halfway point. For the compound `CC1(C)C(=O)N(c2ccc(C#N)c(C(F)(F)F)c2)C(=S)N1c1ccc(OCCOCCOCCOCCOc2cccc3c2CN([C@H]2CCC(=O)NC2=O)C3=O)cc1`, the %max in data set [7] was found to be 33%. The DC50 in [8] is 0.01 µM.

Consider `CN1C(=O)N(c2ccc(C#N)c(C(F)(F)F)c2)C(=O)C1(C)c1ccc(OCCOCCOCCOCCOc2cccc3c2CN([C@H]2CCC(=O)NC2=O)C3=O)cc1` (stereo partly drawn), for which, in [3], the Papp at 5 h turned out to be 0.3 ×10⁻⁶ cm/s.

Turning to `CN1C(=O)N(c2ccc(C#N)c(C(F)(F)F)c2)C(=O)C1(C)c1ccc(O)cc1` (stereo not drawn), the Papp at 5 h in data set [3] worked out at 8.3 ×10⁻⁶ cm/s. Also, on Albumin, the Activity is on record as above 5%. The CHI in [5] was determined as 4.4.

As to `CC(O)(COc1ccc(OCCOCCOCCOCCOc2cccc3c2CN([C@H]2CCC(=O)NC2=O)C3=O)cc1)C(=O)Nc1ccc(C#N)c(C(F)(F)F)c1` (stereo partly drawn), the Papp at 5 h in data set [3] is 0.4 ×10⁻⁶ cm/s.

Consider `CC1(C)C(=O)N(c2ccc(C#N)c(C(F)(F)F)c2)C(=S)N1c1ccc(OCCOCCOCCOCCOc2cccc3c2C(=O)N(C2CCC(=O)NC2=O)C3=O)cc1` (stereo not drawn), for which, in [1], the Papp B→A at 2 h, 10 µM came to 14.1 ×10⁻⁶ cm/s. In addition, the efflux ratio at 2 h, 10 µM in [2] was 8.4. Also, the Papp at 5 h in [3] was below 1 ×10⁻⁶ cm/s. Moreover, the Papp A→B at 2 h, 10 µM in data set [4] was determined as 1.7 ×10⁻⁶ cm/s. Besides, in [8], the outcome was inactive.
